Data from ChEMBL document CHEMBL1148007, “Synthesis of new S-derivatives of clubbed triazolyl thiazole as anti-Mycobacterium tuberculosis agents” (Bioorg Med Chem, 2007).

system: Mycobacterium tuberculosis; assay: Antitubercular activity against Mycobacterium tuberculosis H37Rv by MABA assay; type: functional; conditions: not given
In short: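 Actives re-tested at lower concentrations against H37Rv (ATCC 27294) in BACTEC 12B medium by Microplate Alamar Blue Assay. MIC taken as lowest concentration giving […] fluorescence reduction versus controls; rifampin reference.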

SMILES | MIC
N#CCSc1nnc(Cc2csc(NC(=O)c3ccccc3)n2)n1NC(=O)c1ccc(Cl)cc1 | 3.13 µM
O=C(CCl)Nc1nc(Cc2nnc(S)n2NC(=O)c2cccc([N+](=O)[O-])c2)cs1 | 6.25 µM
O=C(CSc1nnc(Cc2csc(NC(=O)CCl)n2)n1NC(=O)c1cccc([N+](=O)[O-])c1)N/N=C/c1ccccc1 | 1.56 µM
N#CCSc1nnc(Cc2csc(NC(=O)CCl)n2)n1NC(=O)c1cccc([N+](=O)[O-])c1 | < 6.25 µg/mL
NNC(=O)CSc1nnc(Cc2csc(NC(=O)c3ccccc3)n2)n1NC(=O)c1cccc([N+](=O)[O-])c1 | 6.25 µM
O=C(O)CCNc1nc(Cc2nnc(SCC(=O)N/N=C/c3ccccc3)n2NC(=O)c2ccc(Cl)cc2)cs1 | 3.13 µM
O=C(O)CCNc1nc(Cc2nnc(S)n2NC(=O)c2ccc(Cl)cc2)cs1 | 6.25 µM
CC(=O)Nc1nc(Cc2nnc(S)n2NC(=O)c2ccc(Cl)cc2)cs1 | 6.25 µM

system: Escherichia coli; assay: Antibacterial activity against Escherichia coli at 50 to 100 uM after 24 hrs by well diffusion method; type: functional; conditions: not given
In short: (§1)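 Nutrient agar plates with 10 mm wells cut by cork borer; 24-h subcultured bacteria swabbed on. Compounds dissolved in chloroform, 50 to 100 μM added to wells, gentamycin as standard. Incubated 24 h at 24–28 °C; inhibition zone diameter measured and converted to percent inhibition.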

SMILES | inhibition zone [mm]
N#CCSc1nnc(Cc2csc(NC(=O)c3ccccc3)n2)n1NC(=O)c1ccc(Cl)cc1 | 27
O=C(CCl)Nc1nc(Cc2nnc(S)n2NC(=O)c2cccc([N+](=O)[O-])c2)cs1 | 20
O=C(CSc1nnc(Cc2csc(NC(=O)CCl)n2)n1NC(=O)c1cccc([N+](=O)[O-])c1)N/N=C/c1ccccc1 | 26
N#CCSc1nnc(Cc2csc(NC(=O)CCl)n2)n1NC(=O)c1cccc([N+](=O)[O-])c1 | 19
NNC(=O)CSc1nnc(Cc2csc(NC(=O)c3ccccc3)n2)n1NC(=O)c1cccc([N+](=O)[O-])c1 | 17
O=C(O)CCNc1nc(Cc2nnc(SCC(=O)N/N=C/c3ccccc3)n2NC(=O)c2ccc(Cl)cc2)cs1 | 18
O=C(O)CCNc1nc(Cc2nnc(S)n2NC(=O)c2ccc(Cl)cc2)cs1 | 15
CC(=O)Nc1nc(Cc2nnc(S)n2NC(=O)c2ccc(Cl)cc2)cs1 | 20

system: Staphylococcus aureus; assay: Antibacterial activity against Staphylococcus aureus at 50 to 100 uM after 24 hrs by well diffusion method; type: functional; conditions: not given; in short: as §1

SMILES | inhibition zone [mm]
N#CCSc1nnc(Cc2csc(NC(=O)c3ccccc3)n2)n1NC(=O)c1ccc(Cl)cc1 | 31
O=C(CCl)Nc1nc(Cc2nnc(S)n2NC(=O)c2cccc([N+](=O)[O-])c2)cs1 | 22
O=C(CSc1nnc(Cc2csc(NC(=O)CCl)n2)n1NC(=O)c1cccc([N+](=O)[O-])c1)N/N=C/c1ccccc1 | 31
N#CCSc1nnc(Cc2csc(NC(=O)CCl)n2)n1NC(=O)c1cccc([N+](=O)[O-])c1 | 24
NNC(=O)CSc1nnc(Cc2csc(NC(=O)c3ccccc3)n2)n1NC(=O)c1cccc([N+](=O)[O-])c1 | 28
O=C(O)CCNc1nc(Cc2nnc(SCC(=O)N/N=C/c3ccccc3)n2NC(=O)c2ccc(Cl)cc2)cs1 | 22
O=C(O)CCNc1nc(Cc2nnc(S)n2NC(=O)c2ccc(Cl)cc2)cs1 | 11
CC(=O)Nc1nc(Cc2nnc(S)n2NC(=O)c2ccc(Cl)cc2)cs1 | 16

system: Mycobacterium tuberculosis; assay: Antitubercular activity against Mycobacterium tuberculosis H37Rv at 6.25 ug/mL by MABA assay; type: functional; conditions: read-out: GI
In short: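 Primary screen against M. tuberculosis H37Rv (ATCC 27294) in BACTEC 12B medium by broth microdilution Microplate Alamar Blue Assay; fluorescent compounds run instead in BACTEC 460 radiometric system. Compounds above 95% inhibition counted active.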

SMILES | inhibition of growth at 6.25 µg/mL [%]
N#CCSc1nnc(Cc2csc(NC(=O)c3ccccc3)n2)n1NC(=O)c1ccc(Cl)cc1 | 96
O=C(CCl)Nc1nc(Cc2nnc(S)n2NC(=O)c2cccc([N+](=O)[O-])c2)cs1 | 96
O=C(CSc1nnc(Cc2csc(NC(=O)CCl)n2)n1NC(=O)c1cccc([N+](=O)[O-])c1)N/N=C/c1ccccc1 | 100
N#CCSc1nnc(Cc2csc(NC(=O)CCl)n2)n1NC(=O)c1cccc([N+](=O)[O-])c1 | 100
NNC(=O)CSc1nnc(Cc2csc(NC(=O)c3ccccc3)n2)n1NC(=O)c1cccc([N+](=O)[O-])c1 | 100
O=C(O)CCNc1nc(Cc2nnc(SCC(=O)N/N=C/c3ccccc3)n2NC(=O)c2ccc(Cl)cc2)cs1 | 96
O=C(O)CCNc1nc(Cc2nnc(S)n2NC(=O)c2ccc(Cl)cc2)cs1 | 96
CC(=O)Nc1nc(Cc2nnc(S)n2NC(=O)c2ccc(Cl)cc2)cs1 | 96

system: Salmonella typhi; assay: Antibacterial activity against Salmonella typhi at 50 to 100 uM after 24 hrs by well diffusion method; type: functional, Salmonella enterica subsp. enterica serovar Typhi; parameters: unit not given here; conditions: not given; in short: as §1

SMILES | Inhibition
N#CCSc1nnc(Cc2csc(NC(=O)c3ccccc3)n2)n1NC(=O)c1ccc(Cl)cc1 | 19
O=C(CCl)Nc1nc(Cc2nnc(S)n2NC(=O)c2cccc([N+](=O)[O-])c2)cs1 | 16
O=C(CSc1nnc(Cc2csc(NC(=O)CCl)n2)n1NC(=O)c1cccc([N+](=O)[O-])c1)N/N=C/c1ccccc1 | 25
N#CCSc1nnc(Cc2csc(NC(=O)CCl)n2)n1NC(=O)c1cccc([N+](=O)[O-])c1 | 24
NNC(=O)CSc1nnc(Cc2csc(NC(=O)c3ccccc3)n2)n1NC(=O)c1cccc([N+](=O)[O-])c1 | 20
O=C(O)CCNc1nc(Cc2nnc(SCC(=O)N/N=C/c3ccccc3)n2NC(=O)c2ccc(Cl)cc2)cs1 | 22
O=C(O)CCNc1nc(Cc2nnc(S)n2NC(=O)c2ccc(Cl)cc2)cs1 | 22
CC(=O)Nc1nc(Cc2nnc(S)n2NC(=O)c2ccc(Cl)cc2)cs1 | 16

system: Pseudomonas aeruginosa; assay: Antibacterial activity against Pseudomonas aeruginosa at 50 to 100 uM after 24 hrs by well diffusion method; type: functional; conditions: not given; in short: as §1

SMILES | inhibition zone [mm]
N#CCSc1nnc(Cc2csc(NC(=O)c3ccccc3)n2)n1NC(=O)c1ccc(Cl)cc1 | 27
O=C(CCl)Nc1nc(Cc2nnc(S)n2NC(=O)c2cccc([N+](=O)[O-])c2)cs1 | 22
O=C(CSc1nnc(Cc2csc(NC(=O)CCl)n2)n1NC(=O)c1cccc([N+](=O)[O-])c1)N/N=C/c1ccccc1 | 30
N#CCSc1nnc(Cc2csc(NC(=O)CCl)n2)n1NC(=O)c1cccc([N+](=O)[O-])c1 | 24
NNC(=O)CSc1nnc(Cc2csc(NC(=O)c3ccccc3)n2)n1NC(=O)c1cccc([N+](=O)[O-])c1 | 24
O=C(O)CCNc1nc(Cc2nnc(SCC(=O)N/N=C/c3ccccc3)n2NC(=O)c2ccc(Cl)cc2)cs1 | 27
O=C(O)CCNc1nc(Cc2nnc(S)n2NC(=O)c2ccc(Cl)cc2)cs1 | 17
CC(=O)Nc1nc(Cc2nnc(S)n2NC(=O)c2ccc(Cl)cc2)cs1 | 16

system: not listed separately; assay: Cytotoxicity against Vero-C1008 cells at 6.25 to 50 ug/mL by neutral red uptake assay; type: cell-based; conditions: chlorocebus sabaeus
In short: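 Vero-C-1008 cells exposed to 6.25 to 50 μg/mL compound; viability read by neutral red uptake.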

SMILES | Activity
N#CCSc1nnc(Cc2csc(NC(=O)c3ccccc3)n2)n1NC(=O)c1ccc(Cl)cc1 | Non-toxic
O=C(CCl)Nc1nc(Cc2nnc(S)n2NC(=O)c2cccc([N+](=O)[O-])c2)cs1 | Non-toxic
O=C(CSc1nnc(Cc2csc(NC(=O)CCl)n2)n1NC(=O)c1cccc([N+](=O)[O-])c1)N/N=C/c1ccccc1 | Non-toxic
N#CCSc1nnc(Cc2csc(NC(=O)CCl)n2)n1NC(=O)c1cccc([N+](=O)[O-])c1 | Non-toxic
NNC(=O)CSc1nnc(Cc2csc(NC(=O)c3ccccc3)n2)n1NC(=O)c1cccc([N+](=O)[O-])c1 | Non-toxic
O=C(O)CCNc1nc(Cc2nnc(SCC(=O)N/N=C/c3ccccc3)n2NC(=O)c2ccc(Cl)cc2)cs1 | Non-toxic
O=C(O)CCNc1nc(Cc2nnc(S)n2NC(=O)c2ccc(Cl)cc2)cs1 | Non-toxic
CC(=O)Nc1nc(Cc2nnc(S)n2NC(=O)c2ccc(Cl)cc2)cs1 | Non-toxic
